Assay results: ChEMBL document CHEMBL4130551, “1,2,4-Thiadiazolidin-3,5-diones as novel hydrogen sulfide donors” (Eur J Med Chem, 2018)
pEC50: −log10 of the molar value. Activity calls are given as the source filed them. The rule behind the calls is not given here.

Columns and labels:
[1] = Drug metabolism in PBS buffer assessed as H2S release by measuring time required for 50% of maximum H2S release at steady state at 1 mM after 30 mins in presence of 4 mM L-cysteine by amperometric method; assay type: physicochemical; conditions: 0.5 h, 1000 µM
Procedure, shortened: (§1)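 Amperometric real-time H2S detection at room temperature in assay buffer (10x PBS diluted 1:10 in distilled water). Donor added from DMSO stock to a final 1 mM, 1% DMSO, with 4 mM L-cysteine added where the protocol required. Recorded for 30 min. Curves computer-fitted. TCM50 is the time to reach ½ Cmax. Mean ± SE of 5 experiments.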

Thoracic aorta [2] = assay: Vasorelaxant activity in CD-1 mouse thoracic aorta rings assessed as inhibition of L-phenylephrine-induced contraction; assay type: functional, tissue-based; conditions: CD-1, Thoracic aorta
Procedure, shortened: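 Isolated aortic rings precontracted with phenylephrine (1 µM). Cumulative concentration–response curves of each donor (10 nM–300 µM) or DMSO vehicle. EC50 taken from the curves.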

Thoracic aorta [3] = assay: Vasorelaxant activity in CD-1 mouse thoracic aorta rings assessed as inhibition of L-phenylephrine-induced contraction at 100 uM relative to control; assay type: functional; conditions: CD-1, Thoracic aorta
Procedure, shortened: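 Isolated aortic rings precontracted with phenylephrine (1 µM). Cumulative donor concentrations (10 nM–300 µM) or DMSO vehicle. Emax is the maximal relaxation obtained.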

[4] = Drug level in pH 7.4 PBS buffer treated with 2,4-Diphenyl-1,2,4-thiadiazoline-3,5-dione at 0.5 mmol after 5 to 60 mins in presence of cysteine by HPLC-MS analysis; assay type: physicochemical
[5] = Drug metabolism in PBS buffer assessed as H2S release by measuring time required for 50% of maximum H2S release at steady state at 1 mM after 30 mins by amperometric method; assay type: physicochemical; conditions: 0.5 h, 1000 µM; procedure, shortened: as §1
Thoracic aorta [6] = assay: Vasorelaxant activity in CD-1 mouse endothelium denuded thoracic aorta rings assessed as inhibition of L-phenylephrine-induced contraction; assay type: functional, tissue-based
[7] = Drug metabolism in pH 7.4 PBS buffer assessed as phenyl(phenylcarbamoyl)carbamothioic S-acid formation at 0.5 mmol after 5 to 60 mins in presence of cysteine by HPLC-MS analysis; assay type: physicochemical
[8] = Stability in pH 7.4 PBS buffer at 0.5 mmol after 5 mins in presence of cysteine by HPLC analysis; assay type: physicochemical; conditions: PBS buffer with cysteine, read-out: Stability
[9] = Stability in pH 7.4 PBS buffer at 0.5 mmol after 30 mins in presence of cysteine by HPLC analysis; assay type: physicochemical; conditions: PBS buffer with cysteine, read-out: Stability
[10] = Drug metabolism in water at 0.5 mmol after 5 to 60 mins by ESI-MS analysis; assay type: physicochemical; conditions: buffer
[11] = Drug metabolism in pH 7.4 PBS buffer at 0.5 mmol after 5 to 60 mins in presence of S-methyl cysteine by ESI-MS analysis; assay type: physicochemical
[12] = Drug level in pH 7.4 PBS buffer treated with 2,4-Diphenyl-1,2,4-thiadiazoline-3,5-dione at 0.5 mmol after 5 to 60 mins in presence of glutathione by ESI-MS analysis; assay type: physicochemical

Row | Structure (SMILES) | Time [1] | pEC50 (Thoracic aorta [2]) | Emax at 100 µM (Thoracic aorta [3]) | other results
1 | COc1ccc(-n2sc(=O)n(-c3ccc(C)cc3)c2=O)cc1 | 13.25 min | 5.82 | 99% | 
2 | O=C(Nc1ccccc1)Nc1ccccc1 [DIPHENYLUREA] |  |  |  | Drug metabolism [4]: Metabolite_Detected
3 | O=C(S)N(C(=O)Nc1ccccc1)c1ccccc1 |  |  |  | Drug metabolism [4]: Metabolite_Detected
4 | COc1ccc(-n2sc(=O)n(-c3ccc(Cl)cc3)c2=O)cc1 | 15.36 min | 5.68 | 98.6% | 
5 | COc1ccc(-n2sc(=O)n(-c3ccccc3)c2=O)cc1 | 13.25 min | 5.80 | 100% | 
6 | O=c1sn(-c2ccc(F)cc2)c(=O)n1-c1ccccc1 | 9.52 min | 5.41 | 94.3% | 
7 | COc1ccc(-n2sc(=O)n(C3CCCCC3)c2=O)cc1 | 13.93 min | 5.72 | 97.7% | 
8 | COc1ccc(-n2sc(=O)n(-c3ccc(OC)cc3)c2=O)cc1 | 14.8 min | 5.52 | 95% | 
9 | COc1ccc(-n2sc(=O)n(Cc3ccccc3)c2=O)cc1 | 15.75 min |  |  | Time [5]: 13.46 min
10 | Cc1ccc(-n2sc(=O)n(-c3ccccc3)c2=O)cc1 | 13.84 min | 5.89 | 94.5% | 
11 | NC(CSSC(=O)N(C(=O)Nc1ccccc1)c1ccccc1)C(=O)O (centres undefined) |  |  |  | Drug metabolism [4]: Metabolite_Detected
12 | O=c1sn(-c2ccccc2)c(=O)n1-c1ccccc1 | 12.01 min | 5.77 | 99.7% | inhibition (Thoracic aorta [6]): Active; Drug metabolism [7]: Metabolite_Detected; remaining at 5 min, 0.5 mmol [8]: 82%; remaining at 0.5 h, 0.5 mmol [9]: 15%; Drug metabolism [10]: Metabolite_Notdetected; Drug metabolism [11]: Metabolite_Notdetected
13 | N[C@@H](CCC(=O)N[C@@H](CSSC(=O)N(C(=O)Nc1ccccc1)c1ccccc1)C(=O)NCC(=O)O)C(=O)O |  |  |  | Drug metabolism [12]: Metabolite_Detected
14 | NC(CSSCC(N)C(=O)O)C(=O)O (centres undefined) |  |  |  | Drug metabolism [4]: Metabolite_Detected
15 | O=c1sn(-c2ccccc2)c(=O)n1Cc1ccccc1 | 11.4 min |  |  | Time [5]: 9.56 min
